Results published in the EternaBench riboswitch data.

Tested on: MS2 coat protein
Assay: apparent Kd, MS2 coat protein; higher = weaker binding; RNA-MaP array
Summary of the method: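 With or without input ligand, designed RNAs transcribed on an Illumina sequencing chip from sequenced DNA templates were incubated at room temperature with fluorescently labeled MS2 coat protein at 1.5 nM to 3 μM. The buffer was Tris-HCl pH 7.5 with KCl, MgCl2, BSA, DTT, tRNA and Tween20, and incubation ran 0.8–1.5 h at the lowest and 10–20 min at the highest concentrations. Apparent Kd is reported as the median of fits to binding curves from individual clusters. Designs measured on fewer than 10 clusters are not included.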

[1] = designed as: OFF switch for theophylline, no ligand
[2] = ligand present: theophylline, designed as: OFF switch for theophylline
[3] = designed as: OFF switch for flavin mononucleotide, no ligand
[4] = ligand present: flavin mononucleotide, designed as: OFF switch for flavin mononucleotide
[5] = designed as: ON switch for flavin mononucleotide, no ligand
[6] = ligand present: flavin mononucleotide, designed as: ON switch for flavin mononucleotide

Sequence | apparent Kd [3] [nM] | apparent Kd [4] [nM] | apparent Kd [5] [nM] | apparent Kd [6] [nM] | also measured
CUUCUGAAAGCAAUGGGAUCUGUUAUUGAUACCAGCAUCUGAUUUUGCCCUUGGCAGCAAGAAACAUGAGGAUCACCCAUGUGGC |  |  |  |  | apparent Kd [1]: 19.5 nM; apparent Kd [2]: 61.2 nM
UAAUACCAUACAGGAUAUACUUAGCCCAAAACAUGAGGAUCACCCAUGUAUUGGAGUCCUCGGCGGUAGAAGGGUACAGAAAGA | 19.5 | 16.4 |  |  | 
GCAUUAGGGUAAGGAUAUUGAAUUAAACAUGGCAAAGUAAUUUUUGACAUGAGGAUCACCCAUGUCAAGAAGGUACUCAUUCAU | 6.08 | 5.74 |  |  | 
AGUGCUACGUGUAAUCAAAGAGAACCAGAUACCAGAUUAGCAUACAUCCCUUGGCAGCUGCAUACAUGAGGAUCACCCAUGUCAG |  |  |  |  | apparent Kd [1]: 37.2 nM; apparent Kd [2]: 39.1 nM
UUAUAUUCUCAAUCGCCAUGUGCUUUAGAUACCAGUCUGAUAAAUGACCCUUGGCAGCUAGAGACAUGAGGAUCACCCAUGUCUU |  |  |  |  | apparent Kd [1]: 10.6 nM; apparent Kd [2]: 29.8 nM
UUUGUAUAGCAGAAGGCGUUAUUAGGAUGGCUACGAGGAUAUGCGGUACUCUAUUAGUACAUGAGGAUCACCCAUGUGUGGGCC |  |  | 214 | 145 | 
GCAAAAUACAUGAGGAUCACCCAUGUUAAGUGGGCCUGAACAAGAAGGCAGCAAAUUUUAUUUUCUGAGGAUAUUGGCAUAUAU | 30.2 | 36.8 |  |  | 
UUUACGAACGUGGAAAUACAUGAGGAUCACCCAUGUCAAUUGUAGGAUAUCCGGCUCAAAGAAAUGGAGAAGGACAACGACUCC |  |  | 13.4 | 12.7 | 
GUUUCCUCAGGAUAUUACUGCCGGGACAUGAGGAUCACCCAUGUGGCCUCCGUAAGGCUAUAAGAAGGGAGGCGUC | 111 | 157 |  |  | 
CCGACACAGAAGAAGGCUUUUGGUCUUAGCAGAAGAGGAUAUUCCUGUGUUCCGCGUACAUGAGGAUCACCCAUGUGUGAGCAC | 6.59 | 7.46 |  |  | 
UAAAUGUUUUAGAAGGGAUAAUGCGGCAUUGAAUCAGGAUAUAAAGCUAUAAACACAUGAGGAUCACCCAUGUCCCAGGUUAAA |  |  | 477 | 143 | 
UCUGGUUGAGGAUAUACAUGAGGAUCACCCAUGUCACCUAGCAAAGUAGAGAGUAAGUGUAGAAGGCAACCUUU | 15.6 | 18.9 |  |  | 
GAUCGUUGGGAGGAUAUCCGCAAGUCCAGGGAGGGAGAAGGCCCAACAUGAGGAUCACCCAUGUAGAAGCGCAU | 51 | 77.6 |  |  | 
AUGUAGAAUCUAGGAUAUGCGAGAAACUGCGAAGCAGAAGGAGACUUGUACAUGAGGAUCACCCAUGUCCCGGGCGUCCCAACU | 17.7 | 24.2 |  |  | 
CCCUCGUUAUAGAAGGUCACAUUAAAUAAACAUGAAGGAUAUAUACCCAUUACACAUGAGGAUCACCCAUGUUAGGGCUGGCAU | 14.2 | 13.6 |  |  | 
GCCAGCAGUACAUGAGGAUCACCCAUGUCCCUUGUACUUUUAUAGGAUAUACGAGUGGCUACCAUGUAGAAGGAUAGAAUUGUC | 932 | 606 |  |  | 
AUUGUGUAAGGAUAUUAUAGAAGAGGUAGGCAACUUCUGAAUAAGAAGGUACAUGAGGAUCACCCAUGUUCAAU | 11.7 | 12.1 |  |  | 
GCCCGUUAUUAGAAGGGUAUUCGGAUAUGCAUUCCUUACAUGAGGAUCACCCAUGUACCGCGAGUACAGGAUAUAAAACCGCCA | 75.2 | 69.7 |  |  | 
CAACUAAAGGAGAAGGCUAACAUGAGGAUCACCCAUGUCCGCGUGUCCGCUUAUAAUGCGCGCAUAGAGGAUAUCCCAAGUUUA |  |  | 21.4 | 13.6 | 
GCGGAACAUGAGGAUCACCCAUGUCAGGAUAUACGCACGGAGUAGGAGGAGGCCUAUGGUAGAAGGGACAGUGA | 10.8 | 10.2 |  |  | 
AGACAUGAGGAUCACCCAUGUUUGUGUAUCUGACCGCGCACUAGAAGGGAUUGGACAACUUACUAUCAGGAUAUAGACAACGGU |  |  | 8.4 | 6.95 | 
UACUCAAGAGUAAGGAUAUAGAACCAAAUAGCGGACUAGAAGGUACAUGAGGAUCACCCAUGUCAAAGACAGAA | 7.44 | 7.19 |  |  | 
AGCAUCGCAGGAUAUACAUGAGGAUCACCCAUGUAAAAUAACAAACUUGAACCUGCAAGUAGAAGGGCGUAACG | 8.31 | 7.87 |  |  | 
GACGAGGAACCAAAGGAUAUACACAUAAACACAUGAGGAUCACCCAUGUAUUAGAGGAUAAACAUGUAGAAGGUUGAUACGGCGUG |  |  | 48.7 | 36.9 | 
CGUUGACAUGAGGAUCACCCAUGUUCCCUAGCCACAGGAUAUCGACGCGUGCUCGCUAGACGAGAAGGGUGGUAAA |  |  | 30.4 | 11.7 | 
GUCCUACAUGAGGAUCACCCAUGUGGUCGUGGUAUAGGAUAUUAGGACUUUGUAAUCAGUUAAGAAGGAUAUCACU |  |  | 60.1 | 17.4 | 
